Data taken from PMC3545439 (Investigational new drugs, 2010).
Where two headings read alike, the source gives them in different places.

Tests used:
[1] = Vorinostat serum pharmacokinetics in patients; assay type: in vivo, human
[2] = test system: patients with advanced solid tumors; assay: Phase I dose escalation: toxicity; assay type: in vivo, human
Method in brief: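 Open-label, non-randomized 3+3 escalation in groups of 3–6, outpatient, with no intra-patient escalation. […] DLT was grade 4 hematologic or grade 3–4 non-hematologic toxicity (including diarrhea despite prophylaxis), or delay allowing fewer than 2 treatments in weeks 1–3. MTD was one level below the dose at which ≥2 patients had first-cycle DLT.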

[3] = cited from earlier work
[4] = cited from earlier work; remark: listed apart in the source
[5] = test system: patients; conditions: PO daily × 3 days, every 14 days, with infusional fluorouracil and leucovorin; cited from earlier work
[6] = Flavopiridol plasma pharmacokinetics in patients; assay type: in vivo, human

Compound	patients achieving vorinostat Cmax ≥2.5 μM ([1]; 800 mg dose level (MTD)) [%]	increase of vorinostat Cmax by flavopiridol ([1]; cycle 1 versus cycle −1, all patients, 95% CI 11%–43%) [%]	maximum tolerated dose (MTD) of vorinostat ([2]; 21-d schedule: days 1–3 and 8–10, with flavopiridol 60 mg/m^2 over 1 hr days 2 and 9) [mg/day]	maximum tolerated dose (MTD) of vorinostat ([2]; 28-d schedule: days 1–3 and 15–17, with split-dose flavopiridol days 2 and 16) [mg/day]	vorinostat level that enhances chemotherapy in vitro [3] [µM]	Cmax ([4]; read-out: average Cmax, vorinostat in combination with carboplatin and paclitaxel or FOLFOX) [µM]	Cmax ([4]; standard dose 400 mg PO daily continuously) [µM]	Cmax ([4]; vorinostat 900 mg/m^2 IV daily × 3 days every 3 weeks) [µM]	MTD of vorinostat [5]	Cmax ([6]; human, plasma, intravenous) [µM]	patients achieving flavopiridol Cmax of ≥2 μM ([6]; patients tested (20)) [%]	maximum tolerated dose (MTD), flavopiridol ([2]; 21-d schedule, bolus over 1 hr days 2 and 9, with vorinostat 600 mg/d) [mg/m^2]	maximum tolerated dose (MTD), flavopiridol ([2]; 28-d schedule, split dose days 2 and 16, with vorinostat 800 mg/d)
O=C(CCCCCCC(=O)Nc1ccccc1)NO [vorinostat, suberoylanilide hydroxamic acid]	86	27	600	800	> 2.5	< 2	~2.5	> 30	1,700 mg	–	–	–	–
CN1CC[C@H](c2c(O)cc(O)c3c(=O)cc(-c4ccccc4Cl)oc23)[C@H](O)C1 [flavopiridol]	–	–	–	–	–	–	–	–	–	3.92	90	60	30 mg/m^2 over 30 min followed by 30 mg/m^2 over 4 h
